Source: article PMC3700807 (Planta medica, 2011)
Values after ≈ are worked out from the molar mass of the structure shown. Read-outs that look alike come from different tables or passages of the source. Blank lines part the entries; values can stand above or below the compound they belong to.

How the values were obtained:
[1] = tested on: Leishmania donovani promastigotes; experiment: Antileishmanial assay, promastigotes; type: cell-based; details: for IC90: Leishmania donovani, 72 h, read-out: Leishmania donovani Promastigotes IC90
[2] = tested on: Leishmania donovani axenic amastigotes; experiment: Antileishmanial assay, axenic amastigotes; type: cell-based; details: for IC90: Leishmania donovani, 72 h, read-out: Leishmania donovani Axenic Amastigotes IC90
[3] = Cytotoxicity to PMA transformed THP1 cells; type: cell-based; details: human
[4] = tested on: Leishmania donovani amastigotes in THP1 macrophage cultures; experiment: Antileishmanial macrophage-amastigote assay; type: cell-based; details: mean ± S.D. of three observations; for IC50: Leishmania donovani, THP-1, read-out: Leishmania donovani Macrophage-Amastigotes IC50, amastigotes in THP1 macrophage cultures
[5] = tested on: Plasmodium falciparum D6 (chloroquine-sensitive clone); details: data reported previously; cited from earlier work
[6] = tested on: Plasmodium falciparum W2 (chloroquine-resistant clone); details: data reported previously; cited from earlier work
VERO cells [7] = details: VERO cells cytotoxicity; data reported previously; cited from earlier work
[8] = tested on: Plasmodium falciparum D6 (chloroquine-sensitive clone); experiment: In vitro antiplasmodial assay; type: cell-based; details: chloroquine-sensitive clone D6
[9] = tested on: Plasmodium falciparum W2 (chloroquine-resistant clone); experiment: In vitro antiplasmodial assay; type: cell-based; details: chloroquine-resistant clone W2
VERO cells [10] = experiment: Cytotoxicity to VERO cells; type: cell-based
Transformed THP1 cells = experiment: Cytotoxicity to PMA transformed THP1 cells; type: cell-based
[11] = tested on: Candida albicans (ATCC 90028); experiment: Antimicrobial susceptibility assay, C. albicans; type: cell-based; details: highest test concentration 20 μg/mL
Procedure, shortened: (§1)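 Yeasts were tested by a modified CLSI broth-dilution method, with growth monitored by optical density. Amphotericin B was the drug control in each assay. IC50 (50% inhibition vs controls) was curve-fitted from duplicate readings. MIC is the lowest concentration allowing no detectable growth. For MFC, 5 μL from each clear well was plated on agar and incubated until growth was seen.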

C. glabrata (ATCC 90030) = experiment: Antimicrobial susceptibility assay, C. glabrata; type: cell-based; details: highest test concentration 20 μg/mL
Procedure, shortened: as §1

C. krusei (ATCC 6258) = experiment: Antimicrobial susceptibility assay, C. krusei; type: cell-based; details: highest test concentration 20 μg/mL
Procedure, shortened: as §1

[12] = tested on: Cryptococcus neoformans (ATCC 90113); experiment: Antimicrobial susceptibility assay, C. neoformans; type: cell-based; details: highest test concentration 20 μg/mL
Procedure, shortened: as §1

[13] = tested on: Aspergillus fumigatus (ATCC 204305); experiment: Antimicrobial susceptibility assay, A. fumigatus; type: cell-based; details: highest test concentration 20 μg/mL
Procedure, shortened: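 Broth-dilution susceptibility test in medium with 5% Alamar Blue for growth detection. Amphotericin B was the drug control in each assay. IC50 (50% inhibition vs controls) was curve-fitted from duplicate readings. MIC is the lowest concentration with no detectable growth. For MFC, 5 μL from each clear well was moved to agar and incubated until growth appeared.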

[14] = tested on: Staphylococcus aureus (ATCC 29213); experiment: Antimicrobial susceptibility assay, S. aureus; type: cell-based; details: highest test concentration 20 μg/mL
Procedure, shortened: (§2)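 Bacteria were tested by a modified CLSI broth-dilution method, with growth read as optical density. Ciprofloxacin was the drug control in each assay. IC50 (50% inhibition relative to controls) was fitted from duplicate readings. MIC is the lowest concentration with no detectable growth. For MBC, 5 μL from each clear well was transferred to agar and incubated until growth appeared.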

[15] = tested on: methicillin-resistant S aureus (MRSA, ATCC 33591); experiment: Antimicrobial susceptibility assay, MRSA; type: cell-based, Staphylococcus aureus; details: highest test concentration 20 μg/mL
Procedure, shortened: as §2

[16] = tested on: Mycobacterium intracellulare (ATCC 23068); experiment: Antimicrobial susceptibility assay, M. intracellulare; type: cell-based; details: highest test concentration 20 μg/mL
Procedure, shortened: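 Mycobacterium intracellulare (ATCC 23068) was tested by a modified broth susceptibility method, with growth detected in medium containing 5% Alamar Blue. IC50 was fitted against untreated controls from duplicate readings. MIC was taken as the lowest concentration with no detectable growth. For MBC, clear wells were subcultured onto agar and incubated until growth appeared. Ciprofloxacin was included as the drug control in each assay.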

[17] = quoted as basis for basifying to pH 11; no reference given; cited from earlier work
[18] = 26 °C, 72 hours, mean ± S.D. of three observations
[19] = 37 °C, 72 hours, mean ± S.D. of three observations
[20] = amastigotes in THP1 macrophage cultures

SMILES: C[C@@H]1N[C@H](CCCCCCCCCCC2=C[C@@H](CCCCCCCCCC[C@@H]3CC[C@@H](O)[C@H](C)N3)[C@@H]3CCCN3C2)CC[C@H]1O [Compound 3, prosopilosine]
Leishmania donovani Promastigotes IC50 [1, 18]: 0.17 ± 0.05 µg/mL
IC90 [1]: 6.33 ± 1.07 µg/mL (≈ 10 µM)
Leishmania donovani Axenic Amastigotes IC50 [2, 19]: 0.98 ± 0.12 µg/mL
IC90 [2]: 6.49 ± 0.84 µg/mL (≈ 10.3 µM)
IC50 [3]: 2.33 ± 0.51 µg/mL (≈ 3.7 µM)
IC90 [3]: 3.89 ± 0.51 µg/mL (≈ 6.17 µM)

SMILES: C[C@@H]1N[C@H](CCCCCCCCCCc2cc(CCCCCCCCCC[C@H]3CC[C@@H](O)[C@@H](C)N3)c[n+]3c2CCC3)CC[C@H]1O [Compound 5, isoprosopilosidine]
IC90 [1]: 4.52 ± 0.74 µg/mL
IC90 [2]: 24.8 ± 3.7 µg/mL
IC50 [4]: 5.87 ± 0.76 µg/mL
IC50 ([3]; PMA transformed THP1 cells): 7.92 ± 1.22 µg/mL
IC90 ([3]; PMA transformed THP1 cells): 19 µg/mL

SMILES: C[C@H]1N[C@@H](CCCCCCCCCCC2=C[C@@H](CCCCCCCCCC[C@H]3CC[C@@H](O)[C@@H](C)N3)[C@@H]3CCCN3C2)CC[C@H]1O [Compound 6, juliprosopine]
Leishmania donovani Promastigotes IC50 [1, 18]: 0.29 ± 0.05 µg/mL
IC90 [1]: 1.14 ± 0.21 µg/mL (≈ 1.81 µM)
Leishmania donovani Axenic Amastigotes IC50 [2, 19]: 1.92 ± 0.19 µg/mL
IC90 [2]: 6.25 ± 0.47 µg/mL (≈ 9.92 µM)
IC50 [3]: 3.43 ± 0.32 µg/mL (≈ 5.44 µM)
IC90 [3]: 7.89 ± 1.2 µg/mL (≈ 12.5 µM)
P. falciparum D6 IC50 [5]: 0.22 ± 0.025 µg/mL
P. falciparum W2 IC50 [6]: 0.38 ± 0.05 µg/mL
VERO IC50 (VERO cells [7]): 5 µg/mL

SMILES: C[C@@H]1N[C@H](CCCCCCCCCCc2cc(CCCCCCCCCC[C@@H]3CC[C@H](O)[C@H](C)N3)c3[n+](c2)CCC3)CC[C@@H]1O [Compound 7, juliprosine]
P. falciparum D6 IC50 [8]: 0.17 ± 0.035 µg/mL
P. falciparum W2 IC50 [9]: 0.15 ± 0.06 µg/mL
VERO IC50 (VERO cells [10]): >23.8 µg/mL
Leishmania donovani Promastigotes IC50 [1, 18]: 1.38 ± 0.23 µg/mL
Leishmania donovani Promastigotes IC90 [1, 18]: 5.85 ± 0.72 µg/mL
Leishmania donovani Axenic Amastigotes IC50 [2, 19]: 2.58 ± 0.37 µg/mL
Leishmania donovani Axenic Amastigotes IC90 [2, 19]: 29.8 ± 4.3 µg/mL
Leishmania donovani Macrophage-Amastigotes IC50 [4, 20]: 3.08 ± 0.43 µg/mL
Leishmania donovani Macrophage-Amastigotes IC90 [4, 20]: 7.89 ± 1.91 µg/mL
Cytotoxicity (Transformed THP1 cells) IC50 (Transformed THP1 cells): 19.5 ± 1.0 µg/mL
Cytotoxicity (Transformed THP1 cells) IC90 (Transformed THP1 cells): >20 µg/mL
C. albicans IC50 [11]: -/-/- ((-) = Not active at the highest test concentration of 20 μg/mL)
C. albicans MFC [11]: -/-/- ((-) = Not active at the highest test concentration of 20 μg/mL)
C. albicans MIC [11]: -/-/- ((-) = Not active at the highest test concentration of 20 μg/mL)
C. glabrata IC50 (C. glabrata (ATCC 90030)): -/-/- ((-) = Not active at the highest test concentration of 20 μg/mL)
C. glabrata MFC (C. glabrata (ATCC 90030)): -/-/- ((-) = Not active at the highest test concentration of 20 μg/mL)
C. glabrata MIC (C. glabrata (ATCC 90030)): -/-/- ((-) = Not active at the highest test concentration of 20 μg/mL)
C. krusei IC50 (C. krusei (ATCC 6258)): -/-/- ((-) = Not active at the highest test concentration of 20 μg/mL)
C. krusei MFC (C. krusei (ATCC 6258)): -/-/- ((-) = Not active at the highest test concentration of 20 μg/mL)
C. krusei MIC (C. krusei (ATCC 6258)): -/-/- ((-) = Not active at the highest test concentration of 20 μg/mL)
C. neoformans IC50 [12]: 0.17 µg/mL
C. neoformans MFC [12]: 0.63 µg/mL
C. neoformans MIC [12]: 0.63 µg/mL
A. fumigatus IC50 [13]: -/-/- ((-) = Not active at the highest test concentration of 20 μg/mL)
A. fumigatus MFC [13]: -/-/- ((-) = Not active at the highest test concentration of 20 μg/mL)
A. fumigatus MIC [13]: -/-/- ((-) = Not active at the highest test concentration of 20 μg/mL)
S. aureus IC50 [14]: 3.0 µg/mL
S. aureus MBC [14]: 10 µg/mL
S. aureus MIC [14]: 5.0 µg/mL
MRSA IC50 [15]: 3.03 µg/mL
MRSA MBC [15]: 10 µg/mL
MRSA MIC [15]: 5.0 µg/mL
M. intracellulare IC50 [16]: 0.80 µg/mL
M. intracellulare MBC [16]: 5 µg/mL
M. intracellulare MIC [16]: 1.25 µg/mL

Leishmania donovani Promastigotes IC50 [1, 18]: 1.06 ± 0.32 µg/mL
IC90 [1]: 3.86 ± 0.41 µg/mL (≈ 11.3 µM)
Leishmania donovani Axenic Amastigotes IC50 [2, 19]: 2.09 ± 0.37 µg/mL
IC90 [2]: 14.7 ± 2.2 µg/mL (≈ 43.2 µM)
IC50 [4]: 3 µg/mL (≈ 8.81 µM)
Leishmania donovani Macrophage-Amastigotes IC50 [4, 20]: 2.97 ± 0.44 µg/mL
SMILES: N=C(N)c1ccc(OCCCCCOc2ccc(C(=N)N)cc2)cc1 [Pentamidine, reference compound]
IC50 ([3]; PMA transformed THP1 cells): > 20 µg/mL
IC90 ([3]; PMA transformed THP1 cells): > 20 µg/mL

SMILES: NCCc1c[nH]c2ccccc12 [tryptamine]
pKa [17]: 10.2
